Measured values gathered from unrelated publications.
Lines come from different studies, so protocols differ.

Cc1ccccc1C(=O)NN=Cc1ccc(O)c(Br)c1
half-life (mouse, plasma; intravenous, 1.6 mg/kg): 1.24 h

Cc1cc(C)nc(Nc2ncc(C(=O)NCCc3c(C)[nH]c4ccccc34)cn2)c1
microsomal CLint (metabolic stability; dog, liver microsomes; 1 µM): 72 µL/min/mg

C[C@]12CC[C@H](n3ccnc3)CC1=CC[C@@H]1[C@@H]2CC[C@]2(C)C(n3cnc4ccccc43)=CC[C@@H]12.Cl.Cl
half-life (male CD-1 mouse, plasma; intravenous, 1 mg/kg): 17.5 h

CCN(CC)CCCC[C@H](NC(=O)[C@H](CC(C)C)NC(=O)[C@H](C)NC(=O)[C@H](Cc1ccccc1)NC(=O)c1ccc(C(C)(C)C)cc1)C(=O)N[C@@H](CO)C(=O)OC
half-life (male Swiss mouse, blood; intravenous, 3 mg/kg): 0.09 h

Cc1ccncc1OC(=O)NCCCCCn1ccc2ccc(F)cc21
chromatographic logP (HPLC): 2.7

C[C@]12CC[C@H](O)CC1=CC[C@@H]1[C@@H]2CC[C@]2(C)C(n3cnc4ccccc43)=CC[C@@H]12.Cl
half-life (mouse, plasma; intravenous, 1 mg/kg): 1.02 h

O=C(NCCCCCn1ccc2ccc(F)cc21)Oc1ccc(C(=O)O)cc1
chromatographic logP (HPLC): 2.8

NCC(=O)Nc1ccc(-n2nc(C(F)(F)F)cc2-c2ccc3c(ccc4ccccc43)c2)cc1
half-life (mouse, plasma; oral, 80 mg/kg, single dose): 22 h

CC[C@H]1CN2CC[C@H]1C[C@H]2[C@H](O)c1ccnc2ccc(OC)cc12
logP (water): 3.07

NC(=O)c1cccc(-c2cccc(OC(=O)NC3CCCCC3)c2)c1
chromatographic logP (HPLC): 2

N=c1c2c(-c3ccccc3)c(-c3ccccc3)n(Cc3ccccc3)c2ncn1[C@H]1CC[C@H](O)CC1
half-life (female minipig, plasma; oral, 2.5 mg/kg, single dose): 98.4 h

O=C(NCCCCCn1ccc2ccc(F)cc21)Oc1ccc(F)cc1
chromatographic logP (HPLC): 4.2

Nc1nc(-c2ccccc2)nc2[nH]nc(Nc3ccc(C(F)(F)F)cc3)c12
concentration (mouse, plasma; oral, 100 mg/kg, 6 h): 802 ng/mL

C=C[C@H]1CN2CC[C@H]1C[C@H]2[C@H](O)c1ccnc2ccccc12
logP (water): 2.68

CN[C@H](CC(C)C)C(=O)N[C@H]1C(=O)N[C@@H](CC(N)=O)C(=O)N[C@H]2C(=O)NC3C(=O)N[C@H](C(=O)N[C@H](C(=O)NCCC[N+](C)(C)C)c4cc(O)cc(O)c4-c4cc3ccc4O)[C@H](O)c3ccc(c(Cl)c3)Oc3cc2cc(c3OC2OC(CO)C(O)[C@H](O)[C@@H]2O[C@H]2CC(C)(NCc3ccc(-c4ccc(Cl)cc4)cc3)[C@H](O)[C@H](C)O2)Oc2ccc(cc2Cl)[C@H]1O (some centres unmarked)
half-life (mouse, plasma; intravenous, 10 mg/kg): 7 h

N#Cc1ccccc1OC(=O)NCCCCCn1ccc2ccc(F)cc21
chromatographic logP (HPLC): 3.9

CCCCCCCC/C=C\CCCCCCCC(=O)OC[C@](C)(O)C[C@@H]1NC(=O)[C@@H]2Cc3c([nH]c4ccccc34)SC[C@H](NC(=O)[C@@H]([C@H](C)O)NC(=O)[C@H](C)NC1=O)C(=O)N1C[C@@H](O)C[C@H]1C(=O)N[C@@H](C)C(=O)N2
logP: 1.7
